Source: ChEMBL document CHEMBL1781932 (J Med Chem, 2011)
Converted amounts (≈) assume the structure as drawn.

Legend:
Streptococcus pneumoniae [1] = assay: Antimicrobial activity against tetracycline-resistant Streptococcus pneumoniae isolate 160 harboring tetM gene by CLSI dilution method; assay type: functional
Streptococcus pneumoniae [2] = assay: Antimicrobial activity against tetracycline-susceptible Streptococcus pneumoniae isolate 106 by CLSI dilution method; assay type: functional
Outline: (§1)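 Broth microdilution per CLSI in fresh cation-adjusted Mueller Hinton broth, kept at 4 °C before testing, with defibrinated horse blood added as appropriate. Strains were from ATCC. MIC in µg/mL. Runs were accepted when comparator antibiotics against ATCC quality-control strains fell within recommended ranges.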

Staphylococcus aureus [3] = assay: Antimicrobial activity against methicillin-, tetracycline-resistant Staphylococcus aureus isolate 161 harboring tetM gene by CLSI dilution method; assay type: functional
Enterococcus faecalis [4] = assay: Antimicrobial activity against tetracycline-resistant Enterococcus faecalis isolate 159 harboring […] gene by CLSI dilution method; assay type: functional
Enterobacter cloacae = assay: Antimicrobial activity against tetracycline-susceptible Enterobacter cloacae isolate 108 by CLSI dilution method; assay type: functional; outline: as §1
Staphylococcus aureus [5] = assay: Antimicrobial activity against tetracycline-resistant Staphylococcus aureus isolate 158 harboring tetK gene by CLSI dilution method; assay type: functional
Pseudomonas aeruginosa = assay: Antimicrobial activity against tetracycline-susceptible Pseudomonas aeruginosa isolate 111 by CLSI dilution method; assay type: functional; outline: as §1
Staphylococcus aureus [6] = assay: Antimicrobial activity against tetracycline-susceptible Staphylococcus aureus isolate 101 by CLSI dilution method; assay type: functional
Acinetobacter baumannii = assay: Antimicrobial activity against tetracycline-susceptible Acinetobacter baumannii isolate 110 by CLSI dilution method; assay type: functional; outline: as §1
Klebsiella pneumoniae [7] = assay: Antimicrobial activity against tetracycline-resistant Klebsiella pneumoniae isolate 153 harboring tetA gene by CLSI dilution method; assay type: functional
Klebsiella pneumoniae [8] = assay: Antimicrobial activity against tetracycline-susceptible Klebsiella pneumoniae isolate 109 by CLSI dilution method; assay type: functional; outline: as §1
Escherichia coli [9] = assay: Antimicrobial activity against tetracycline-resistant Escherichia coli isolate 155 harboring tetA gene by CLSI dilution method; assay type: functional
Enterococcus faecalis [10] = assay: Antimicrobial activity against tetracycline-susceptible Enterococcus faecalis isolate 103 by CLSI dilution method; assay type: functional; outline: as §1
Escherichia coli [11] = assay: Antimicrobial activity against tetracycline-susceptible Escherichia coli isolate 107 by CLSI dilution method; assay type: functional; outline: as §1
[12] = Apparent volume of distribution in Sprague-Dawley rat at 1 mg/kg, iv administered as single dose measured after 24 to 48 hrs; conditions: in vivo
[13] = Elimination half life in Sprague-Dawley rat at 1 mg/kg, iv administered as single dose; assay type: ADME, organism-based; parameters: dose 1 mg/kg, route intravenous; conditions: in vivo, read-out: beta t1/2 (converted)
Outline: (§2)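 Sprague-Dawley rats (n = 3) were fasted overnight (minimum 12 h) and given a single dose, iv 1 mg/kg or oral 10 mg/kg, in sterile water. Samples were taken over 24–48 h. PK parameters came from noncompartmental analysis.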

[14] = AUC (0 to infinity) in Sprague-Dawley rat at 1 mg/kg, iv administered as single dose measured after 24 to 48 hrs; assay type: ADME, organism-based; parameters: time infinity, dose 1 mg/kg, route intravenous; conditions: plasma; outline: as §2
Staphylococcus aureus [15] = assay: Antimicrobial activity against tetracycline-susceptible Staphylococcus aureus Smith isolate 100 infected in iv dosed mouse systemic infection model assessed as survival of mouse administered 60 mins post infection measured up to 48 hrs; assay type: functional; conditions: Smith isolate 100, iv, read-out: PD50
Outline: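 Mouse septicemia model with S. aureus ATCC 13709 mixed with 5% mucin, given intraperitoneally at 2.1×10^6 cfu/mouse. Compound was dosed intravenously 60 min after infection at 0.3–30 mg/kg in sterile water, 6 mice/dose group, with untreated infection controls. Survival was followed over 48 h. PD50 was derived by Probit analysis with 95% CI.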

[16] = Cmax in Sprague-Dawley rat at 1 mg/kg, iv administered as single dose measured after 24 to 48 hrs; assay type: ADME, organism-based; parameters: dose 1 mg/kg, route intravenous; conditions: in vivo; outline: as §2
[17] = Clearance in Sprague-Dawley rat at 1 mg/kg, iv administered as single dose measured after 24 to 48 hrs; assay type: ADME, organism-based; parameters: dose 1 mg/kg, route intravenous; conditions: in vivo; outline: as §2
Staphylococcus aureus [18] = assay: Antimicrobial activity against tetracycline-susceptible Staphylococcus aureus Smith isolate 100 by CLSI dilution method; assay type: functional

| Structure (SMILES) | MIC (Streptococcus pneumoniae [1]) | MIC (Streptococcus pneumoniae [2]) | MIC (Staphylococcus aureus [3]) | MIC (Enterococcus faecalis [4]) | MIC (Enterobacter cloacae) | MIC (Staphylococcus aureus [5]) | MIC (Pseudomonas aeruginosa) | MIC (Staphylococcus aureus [6]) | MIC (Acinetobacter baumannii) | MIC (Klebsiella pneumoniae [7]) | MIC (Klebsiella pneumoniae [8]) | MIC (Escherichia coli [9]) | MIC (Enterococcus faecalis [10]) | MIC (Escherichia coli [11]) | further results |
| --- | --- | --- | --- | --- | --- | --- | --- | --- | --- | --- | --- | --- | --- | --- | --- |
| CN(C)[C@@H]1C(O)=C(C(N)=O)C(=O)[C@@]2(O)C(O)=C3C(=O)c4c(c(Cl)c5ccc(F)cc5c4O)C[C@H]3C[C@@H]12 | > 32 µg/mL | > 32 µg/mL | 2 µg/mL (≈ 3.87 µM) | 2 µg/mL (≈ 3.87 µM) | > 32 µg/mL | 2 µg/mL (≈ 3.87 µM) | > 32 µg/mL | 2 µg/mL (≈ 3.87 µM) | > 32 µg/mL | > 32 µg/mL | > 32 µg/mL | > 32 µg/mL | 2 µg/mL (≈ 3.87 µM) | > 32 µg/mL | – |
| CN(C)[C@@H]1C(O)=C(C(N)=O)C(=O)[C@@]2(O)C(O)=C3C(=O)c4c(cc5c(CNC6CC6)cccc5c4O)C[C@H]3C[C@@H]12 | 4 µg/mL (≈ 7.5 µM) | 0.5 µg/mL (≈ 0.937 µM) | 16 µg/mL (≈ 30 µM) | 16 µg/mL (≈ 30 µM) | > 32 µg/mL | 1 µg/mL (≈ 1.87 µM) | > 32 µg/mL | 2 µg/mL (≈ 3.75 µM) | 4 µg/mL (≈ 7.5 µM) | > 32 µg/mL | 32 µg/mL (≈ 60 µM) | > 32 µg/mL | 4 µg/mL (≈ 7.5 µM) | 16 µg/mL (≈ 30 µM) | – |
| CNc1cccc2c(O)c3c(cc12)C[C@H]1C[C@H]2[C@H](N(C)C)C(O)=C(C(N)=O)C(=O)[C@@]2(O)C(O)=C1C3=O | 16 µg/mL (≈ 32.4 µM) | 4 µg/mL (≈ 8.11 µM) | 4 µg/mL (≈ 8.11 µM) | 4 µg/mL (≈ 8.11 µM) | > 32 µg/mL | 2 µg/mL (≈ 4.05 µM) | > 32 µg/mL | 2 µg/mL (≈ 4.05 µM) | 32 µg/mL (≈ 64.8 µM) | > 32 µg/mL | > 32 µg/mL | > 32 µg/mL | 4 µg/mL (≈ 8.11 µM) | > 32 µg/mL | – |
| CN(C)c1ccc2c(O)c3c(cc2c1)C[C@H]1C[C@H]2[C@H](N(C)C)C(O)=C(C(N)=O)C(=O)[C@@]2(O)C(O)=C1C3=O | 32 µg/mL (≈ 63 µM) | 16 µg/mL (≈ 31.5 µM) | 4 µg/mL (≈ 7.88 µM) | 4 µg/mL (≈ 7.88 µM) | > 32 µg/mL | 2 µg/mL (≈ 3.94 µM) | > 32 µg/mL | 2 µg/mL (≈ 3.94 µM) | > 32 µg/mL | > 32 µg/mL | > 32 µg/mL | > 32 µg/mL | 4 µg/mL (≈ 7.88 µM) | > 32 µg/mL | – |
| CN(C)[C@@H]1C(O)=C(C(N)=O)C(=O)[C@@]2(O)C(O)=C3C(=O)c4c(c(F)c5ccc(CN6CCC6)cc5c4O)C[C@H]3C[C@@H]12 | 0.125 µg/mL (≈ 0.227 µM) | 0.0625 µg/mL (≈ 0.113 µM) | 1 µg/mL (≈ 1.81 µM) | 2 µg/mL (≈ 3.63 µM) | 2 µg/mL (≈ 3.63 µM) | 0.25 µg/mL (≈ 0.453 µM) | 32 µg/mL (≈ 58 µM) | 0.25 µg/mL (≈ 0.453 µM) | 0.5 µg/mL (≈ 0.907 µM) | 4 µg/mL (≈ 7.25 µM) | 2 µg/mL (≈ 3.63 µM) | 4 µg/mL (≈ 7.25 µM) | 0.25 µg/mL (≈ 0.453 µM) | 1 µg/mL (≈ 1.81 µM) | Vd [12]: 41.9 L/kg; half-life [13]: 481 min; AUC(0-inf) [14]: 354 ng·h/mL; ED50 (Staphylococcus aureus [15]): 0.3 mg/kg; Cmax [16]: 73 ng/mL; clearance [17]: 52.4 mL/min/kg |
| CN(C)[C@@H]1C(O)=C(C(N)=O)C(=O)[C@@]2(O)C(O)=C3C(=O)c4c(c(OCC(O)CO)c5ccc(CN6CCC6)cc5c4O)C[C@H]3C[C@@H]12 (stereo partly specified) | 16 µg/mL (≈ 25.7 µM) | 4 µg/mL (≈ 6.41 µM) | > 32 µg/mL | > 32 µg/mL | > 32 µg/mL | > 32 µg/mL | > 32 µg/mL | > 32 µg/mL | > 32 µg/mL | > 32 µg/mL | > 32 µg/mL | > 32 µg/mL | 32 µg/mL (≈ 51.3 µM) | > 32 µg/mL | – |
| CNc1c2c(c(O)c3cc(CN4CCC4)ccc13)C(=O)C1=C(O)[C@]3(O)C(=O)C(C(N)=O)=C(O)[C@@H](N(C)C)[C@@H]3C[C@@H]1C2 | 1 µg/mL (≈ 1.78 µM) | 0.25 µg/mL (≈ 0.444 µM) | 8 µg/mL (≈ 14.2 µM) | 8 µg/mL (≈ 14.2 µM) | 32 µg/mL (≈ 56.9 µM) | 2 µg/mL (≈ 3.55 µM) | > 32 µg/mL | 2 µg/mL (≈ 3.55 µM) | > 32 µg/mL | > 32 µg/mL | 32 µg/mL (≈ 56.9 µM) | > 32 µg/mL | 4 µg/mL (≈ 7.11 µM) | 4 µg/mL (≈ 7.11 µM) | – |
| CN(C)[C@@H]1C(O)=C(C(N)=O)C(=O)[C@@]2(O)C(O)=C3C(=O)c4c(cc5ccc(-c6ccccc6)cc5c4O)C[C@H]3C[C@@H]12 | > 32 µg/mL | > 32 µg/mL | 8 µg/mL (≈ 14.8 µM) | 0.5 µg/mL (≈ 0.925 µM) | > 32 µg/mL | 4 µg/mL (≈ 7.4 µM) | > 32 µg/mL | 2 µg/mL (≈ 3.7 µM) | > 32 µg/mL | > 32 µg/mL | > 32 µg/mL | > 32 µg/mL | 2 µg/mL (≈ 3.7 µM) | > 32 µg/mL | – |
| CN(C)c1ccc(-c2ccc3cc4c(c(O)c3c2)C(=O)C2=C(O)[C@]3(O)C(=O)C(C(N)=O)=C(O)[C@@H](N(C)C)[C@@H]3C[C@@H]2C4)cc1 | > 32 µg/mL | > 32 µg/mL | > 32 µg/mL | 16 µg/mL (≈ 27.4 µM) | > 32 µg/mL | 16 µg/mL (≈ 27.4 µM) | > 32 µg/mL | > 32 µg/mL | > 32 µg/mL | > 32 µg/mL | > 32 µg/mL | > 32 µg/mL | > 32 µg/mL | > 32 µg/mL | – |
| CN(C)c1cc(NC(=O)CNC(C)(C)C)c(O)c2c1C[C@H]1C[C@H]3[C@H](N(C)C)C(O)=C(C(N)=O)C(=O)[C@@]3(O)C(O)=C1C2=O [TIGECYCLINE] | 0.0156 µg/mL (≈ 0.0266 µM) | 0.0156 µg/mL (≈ 0.0266 µM) | 0.125 µg/mL (≈ 0.213 µM) | 0.0625 µg/mL (≈ 0.107 µM) | 0.25 µg/mL (≈ 0.427 µM) | 0.0625 µg/mL (≈ 0.107 µM) | 8 µg/mL (≈ 13.7 µM) | 0.0625 µg/mL (≈ 0.107 µM) | 0.25 µg/mL (≈ 0.427 µM) | 1 µg/mL (≈ 1.71 µM) | 0.125 µg/mL (≈ 0.213 µM) | 0.5 µg/mL (≈ 0.854 µM) | 0.0313 µg/mL (≈ 0.0534 µM) | 0.0313 µg/mL (≈ 0.0534 µM) | MIC (Staphylococcus aureus [18]): 0.0625 µg/mL (≈ 0.107 µM); half-life [13]: 276 min; AUC(0-inf) [14]: 1050 ng·h/mL; ED50 (Staphylococcus aureus [15]): 0.35 mg/kg; Cmax [16]: 428 ng/mL |
